Assay results collected from several papers.
Compare with care: the assays were run in different laboratories.
Target: Serine/threonine-protein kinase Chk2 (CHEK2, Homo sapiens, UniProt O96017)

SMILES | effect on | method | concentration | remaining binding [%]
F[C@@H]1CCN(c2nccc(-c3cnn4ncccc34)n2)C1 | binding |  | 1 µM | 100
N#Cc1ccc(Nc2ccc3[nH]c(=O)[nH]c3c2)c(Cl)c1 | cell-free assay | competition with immobilised ligand | 1 µM | 100
O=C(c1ccc(Nc2ncc(Cl)c(-c3cc4ccccc4s3)n2)cc1)N1CCC(N2CCCC2)CC1 | binding | competition with immobilised ligand | 1 µM | 82
CCN1CCN(Cc2ccc(C(=O)Nc3ccc(C)c(Oc4ccc5c(c4)CC(=O)N5)c3)cc2C(F)(F)F)CC1 | binding | competition with immobilised ligand | 1 µM | 100
O=C(NCc1ncc(C(F)(F)F)cc1Cl)c1ccc2c(c1)C1(CCS(=O)(=O)CC1)[C@H](C1CC1)N2S(=O)(=O)c1ccc(F)cc1 | cell-free assay | competition with immobilised ligand | 1 µM | 100
CNC(=O)[C@@H]1CC[C@@H](n2c(-c3ccc4cnccc4c3)nc3ccc(C(=O)NCc4cccc(C(N)=O)c4)cc32)C1 | binding | competition with immobilised ligand | 1 µM | 100
Cc1cc(-n2nc(Cc3cc(F)cc(C(F)(F)F)c3)nc2C)ccc1C(N)=O | cell-free assay | competition with immobilised ligand | 1 µM | 100
CN(C)c1nccc(-c2cnn3ncccc23)n1 | binding |  | 1 µM | 100
C=CC(=O)N1CCC(C(=O)NCC(=O)N2CCN(c3nc(-c4cnc(N)nc4C(F)F)nc(N4CCOCC4)n3)CC2)CC1 | binding | competition with immobilised ligand | 1 µM | 88
CCCOc1ccc([C@@H]2[C@@H](C(=O)O)[C@H](c3ccc4c(c3)OCO4)CN2CC(=O)Nc2c(CC)cccc2CC)cc1 | cell-free assay | competition with immobilised ligand | 1 µM | 98
N[C@@H]1CCN(c2nccc(-c3cnn4ncccc34)n2)C1 | binding |  | 1 µM | 100
O=C(c1ccc(Nc2ncc(Cl)c(-c3ccc(Cl)s3)n2)cc1)N1CCC(N2CCCC2)CC1 | binding | competition with immobilised ligand | 1 µM | 87
CN(CCCC(F)(F)F)c1nccc(-c2cnn3ncccc23)n1 | binding |  | 1 µM | 99
COc1ncc2cc3ccccc3nc2c1C#N | cell-free assay | competition with immobilised ligand | 5 µM | 100
CC(C)(O)c1cncc(-c2nc3ccc(F)cc3n2C2CC2)c1 | cell-free assay | competition with immobilised ligand | 1 µM | 100
NC(=O)c1nc(Nc2ccccc2)sc1NC(=O)C1CCCCC1 | cell-free assay | competition with immobilised ligand | 10 µM | 2.7
C[C@H]1CCN(c2nccc(-c3cnn4ncccc34)n2)C1 | binding |  | 1 µM | 94
O=C(NCC1CCOCC1)c1n[nH]cc1NC(=O)c1c(F)cccc1F | binding | competition with immobilised ligand | 1 µM | 97
Nc1ncc2c(n1)-c1c([nH]c3ccc(C#CC4CC4)cc13)CCCC2 | binding | competition with immobilised ligand | 1 µM | 86
CN(C)C(=O)Cn1cc(-c2nc(C3(c4ccc(-c5cnc(N)nc5)cc4)CC3)no2)cn1 | cell-free assay | competition with immobilised ligand | 1 µM | 100
COc1ccnn2ncc(-c3ccnc(N(C)C)n3)c12 | binding |  | 1 µM | 87
O=C(c1ccc(Nc2nccc(-c3cc4ccccc4s3)n2)cc1)N1CCC(N2CCCC2)CC1 | binding | competition with immobilised ligand | 1 µM | 100
CN(c1nccc(-c2cnn3ncccc23)n1)C1CC1 | binding |  | 1 µM | 100
CNC(=O)Nc1ccc2c(c1)CC[C@@]21OC(=O)N(CC(=O)N(Cc2ccc(F)cc2)[C@@H](C)C(F)(F)F)C1=O | cell-free assay | competition with immobilised ligand | 1 µM | 100
